Structures are written as SMILES.

The assay deals with T1, Prostaglandin G/H synthase 1 (Ovis aries) (UniProt P05979).
T1 sequence (whole entry): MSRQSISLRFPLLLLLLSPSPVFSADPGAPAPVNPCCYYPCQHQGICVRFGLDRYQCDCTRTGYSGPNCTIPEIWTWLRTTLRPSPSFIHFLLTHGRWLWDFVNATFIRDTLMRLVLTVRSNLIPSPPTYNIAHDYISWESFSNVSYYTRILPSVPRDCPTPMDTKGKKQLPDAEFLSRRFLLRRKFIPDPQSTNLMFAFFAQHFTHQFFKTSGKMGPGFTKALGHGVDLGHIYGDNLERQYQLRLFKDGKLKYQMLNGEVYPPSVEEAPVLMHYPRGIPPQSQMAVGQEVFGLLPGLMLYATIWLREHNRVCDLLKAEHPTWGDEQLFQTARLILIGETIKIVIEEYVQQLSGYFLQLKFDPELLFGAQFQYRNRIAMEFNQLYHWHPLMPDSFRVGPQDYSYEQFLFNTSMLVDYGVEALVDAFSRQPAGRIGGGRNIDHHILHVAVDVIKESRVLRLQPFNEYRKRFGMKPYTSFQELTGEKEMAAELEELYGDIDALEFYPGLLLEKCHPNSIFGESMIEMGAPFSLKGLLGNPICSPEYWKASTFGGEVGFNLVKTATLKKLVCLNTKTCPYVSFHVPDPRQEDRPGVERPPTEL
The experiment in a line: Inhibition of sheep COX1 assessed as PGE2 level at 50 uM by ELISA. Put shortly: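 Ovine COX-1 preincubated 10 min at 37 °C in 100 mM Tris-HCl pH 8.0 with 1 µM heme. Compounds in DMSO, diluted in 100 mM potassium phosphate pH 7.4. Arachidonic acid added to 100 uM final; stopped after 2 min with 1 M HCl. PGE2 measured by competitive ELISA with AChE tracer and Ellman's reagent at 412 nm against a PGE2 standard curve. Expressed as % of solvent control; duplicate, two independent experiments.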
In general terms: In an ELISA, binding on a coated surface is turned into a signal by an enzyme label.
As usually defined, the inhibition is the share of the control response that was lost under treatment. Regarding `Cc1noc2c(Cc3ccccc3)nn(CC(=O)N/N=C\c3cccc(F)c3)c(=O)c12`, the inhibition is 83%.

With `Cc1noc2c(Cc3ccccc3)nn(CC(=O)N/N=C\c3ccccc3Br)c(=O)c12`, the inhibition came out at 52.8%.

Turning to `Cc1noc2c(Cc3ccccc3)nn(CC(=O)N/N=C\c3ccccc3[N+](=O)[O-])c(=O)c12`, the inhibition was 59%.

As to `Cc1noc2c(Cc3ccccc3)nn(CC(=O)N/N=C\c3cccc(C(F)(F)F)c3)c(=O)c12`, the inhibition is 47.1%.

As for `Cc1noc2c(Cc3ccccc3)nn(CC(=O)N/N=C\c3ccccc3)c(=O)c12`, the inhibition is 50.6%.

In the case of `COc1ccc(/C=N\NC(=O)Cn2nc(Cc3ccccc3)c3onc(C)c3c2=O)cc1`, the inhibition is 46.3%.

In the case of `Cc1noc2c(Cc3ccccc3)nn(CC(=O)N/N=C\c3ccc([N+](=O)[O-])cc3)c(=O)c12`, the inhibition was 40.7%.

As for `Cc1ccccc1/C=N\NC(=O)Cn1nc(Cc2ccccc2)c2onc(C)c2c1=O`, the inhibition turned out to be 46.9%.

Turning to `Cc1noc2c(Cc3ccccc3)nn(CC(=O)N/N=C\c3ccc(F)cc3)c(=O)c12`, the inhibition amounted to 54%.

On to `Cc1noc2c(Cc3ccccc3)nn(CC(=O)N/N=C\c3ccc(C(F)(F)F)cc3)c(=O)c12`, for which the inhibition stood at 64%.

In the case of `Cc1noc2c(Cc3ccccc3)nn(CC(=O)N/N=C\c3ccccc3C(F)(F)F)c(=O)c12`, the inhibition came out at 51%.

In the case of `Cc1noc2c(Cc3ccccc3)nn(CC(=O)N/N=C\c3ccc(Br)cc3)c(=O)c12`, the inhibition was 50.6%.

As for `COc1cccc(/C=N\NC(=O)Cn2nc(Cc3ccccc3)c3onc(C)c3c2=O)c1`, the inhibition amounted to 55.2%.

As for `COc1ccc2c(c1)c(CC(=O)O)c(C)n2C(=O)c1ccc(Cl)cc1`, the inhibition was 78%.

For `Cc1noc2c(Cc3ccccc3)nn(CC(=O)N/N=C\c3cccc([N+](=O)[O-])c3)c(=O)c12`, the inhibition was found to be 39.6%.

As for `Cc1ccc(/C=N\NC(=O)Cn2nc(Cc3ccccc3)c3onc(C)c3c2=O)cc1`, the inhibition was found to be 62.1%.

As to `Cc1cccc(/C=N\NC(=O)Cn2nc(Cc3ccccc3)c3onc(C)c3c2=O)c1`, the inhibition is 61%.

Turning to `Cc1noc2c(Cc3ccccc3)nn(CC(=O)N/N=C\c3cccc(Cl)c3)c(=O)c12`, the inhibition was 36.3%.

Regarding `COc1ccccc1/C=N\NC(=O)Cn1nc(Cc2ccccc2)c2onc(C)c2c1=O`, the inhibition was determined as 65%.

Regarding `Cc1noc2c(Cc3ccccc3)nn(CC(=O)N/N=C\c3ccc(Cl)cc3)c(=O)c12`, the inhibition amounted to 39.6%.

Consider `Cc1noc2c(Cc3ccccc3)nn(CC(=O)N/N=C\c3ccccc3Cl)c(=O)c12`, for which the inhibition worked out at 52.8%.

For `Cc1noc2c(Cc3ccccc3)nn(CC(=O)N/N=C\c3cccc(Br)c3)c(=O)c12`, the inhibition turned out to be 42.9%.

On to `Cc1noc2c(Cc3ccccc3)nn(CC(=O)N/N=C\c3ccccc3F)c(=O)c12`, for which the inhibition amounted to 41.8%.
